A selection: hits, their analogues and other compounds. The true share with any hit is near 2.8%.
NPY-Y2 PAM-ag: potentiators or agonists of human neuropeptide Y receptor Y2; cells expressing NPY-Y2, potentiator/agonist read-out; AID 1359; actives 0.45% (n = 220,000); P49146; activation, % at 3.6 µM; in the data active = activation above about 27%;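 note: cells stimulated with NPY near EC25 plus isoproterenol at EC100; 0% = vehicle plus submaximal agonist and 100% = vehicle plus saturating agonist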
EP2 antag: blocks the human prostaglandin E2 receptor EP2 | P43116 | C6 glioma cells expressing human EP2, cAMP TR-FRET; cells stimulated with saturating PGE2 | inhibition, % at 25 µM | actives 0.52% (n = 260,000);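 active = percent inhibition above 40 after rounding to a whole number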;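 note: rat C6 glioma host cells with rolipram phosphodiesterase inhibitor present; the protocol text gives 20 µM as final concentration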
Target sequence (P43116 whole entry, looked up): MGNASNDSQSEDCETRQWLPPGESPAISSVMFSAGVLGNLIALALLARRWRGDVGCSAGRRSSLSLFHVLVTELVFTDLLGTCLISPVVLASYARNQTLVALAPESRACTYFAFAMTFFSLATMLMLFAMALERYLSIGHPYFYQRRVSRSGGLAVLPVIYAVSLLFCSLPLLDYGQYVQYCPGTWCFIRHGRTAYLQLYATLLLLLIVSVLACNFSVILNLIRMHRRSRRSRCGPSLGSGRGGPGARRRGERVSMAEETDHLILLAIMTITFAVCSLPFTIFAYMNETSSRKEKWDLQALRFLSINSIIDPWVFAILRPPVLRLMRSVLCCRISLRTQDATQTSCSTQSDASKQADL
NPY-Y1 PAM-ag: potentiators or agonists of human neuropeptide Y receptor Y1. actives 0.37% (n = 220,000). activation, % at 3.6 µM. NPY-Y1 expressing cells, potentiator/agonist activation. AID 1304; in the data active = activation above about 33%, passing the limit was not always enough;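 note: cells stimulated with NPY at EC10 then isoproterenol at EC100; 0% = low agonist plus stimulus and 100% = saturating agonist plus stimulus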
Target sequence (P25929 whole entry, looked up): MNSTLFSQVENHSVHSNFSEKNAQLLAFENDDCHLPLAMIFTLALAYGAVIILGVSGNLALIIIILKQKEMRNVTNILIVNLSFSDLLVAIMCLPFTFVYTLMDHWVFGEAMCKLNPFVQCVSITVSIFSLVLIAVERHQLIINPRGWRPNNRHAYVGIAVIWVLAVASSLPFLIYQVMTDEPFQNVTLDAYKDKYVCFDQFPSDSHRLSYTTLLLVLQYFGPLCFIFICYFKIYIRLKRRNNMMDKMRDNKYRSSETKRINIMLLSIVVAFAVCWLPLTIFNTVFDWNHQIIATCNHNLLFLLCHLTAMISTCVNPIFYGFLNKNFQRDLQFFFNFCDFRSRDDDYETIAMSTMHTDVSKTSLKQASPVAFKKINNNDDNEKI
EP2 modulator: EP2 receptor (human) modulation; P43116; EP2-expressing cells, cAMP HTRF FRET, PGE2 co-stimulation; induction, % at 25 µM; actives 0.83% (n = 260,000);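 active = compounds whose cAMP rise, as percent of the full-agonist control response, exceeds 60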;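 note: rat C6 glioma line stably carrying human EP2 under a CMV promoter; the protocol text gives 20 µM as final concentration; 100% = response of wells given 1 µM PGE2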
NPY-Y1 antag: NPY-Y1 (human) receptor antagonism | AID 1040 | inhibition, % at 3.6 µM | HEK293-CNG Y1 cells, membrane potential fluorescence; NPY at EC95, then isoproterenol | actives 1% (n = 200,000) | P25929;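 active = inhibition above the campaign mean inhibition of all tested compounds plus 3 SD, cut at about 20% in these data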;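 note: 0% = DMSO wells given NPY plus isoproterenol and 100% = isoproterenol alone without NPY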
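Benchmarks – high control isoproterenol alone, low control NPY with isoproterenol · Material – HEK293 Y1/CNG channel cell line · Times – dye 3 h, compound 60 min room temperature, stimulation 45 min · Probe or stimulus – NPY (25 nM), isoproterenol (1 µM), Ro 20-1724 (25 µM) · Evaluation – % inhibition of NPY effect · Signal – fluorescence, membrane potential probe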
NPY Y2 blocker: blocks the human neuropeptide Y Y2 receptor; inhibition, % at 2.7 µM; AID 793; actives 0.99% (n = 140,000); NPY-Y2 expressing cells, antagonist mode; in the data active = inhibition above about 17%;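 note: 0% = vehicle with agonist challenge and 100% = reference antagonist with challenge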
NPY-Y2 pot conf: confirmation of human NPY-Y2 receptor potentiators or agonists. actives 20% (n = 450). activation, % at 3.6 µM. shares compounds with NPY-Y2 PAM-ag. cell-based NPY-Y2 potentiator/agonist assay; in the data active = activation above about 33%
NPY-Y1 counter: NPY-Y1 potentiation or agonism as NPY-Y2 counter-screen; Y1 HEK293-CNG cells, membrane potential fluorescence; activation, % at 3.6 µM; shares compounds with NPY-Y2 PAM-ag; AID 1651; actives 20% (n = 450); in the data active = activation above about 45%;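 note: cells stimulated with submaximal NPY then isoproterenol with phosphodiesterase inhibitor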
NPY-Y1 ag 2: human NPY-Y1 agonism as NPY-Y2 potentiator counter-screen. shares compounds with NPY-Y2 PAM-ag. HEK293 Y1-CNGC, membrane potential fluorescence. activation, % at 3.6 µM. actives 37% (n = 450). AID 1702;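 active = activation above the mean of DMSO-only control wells plus 3 SD, cut at about 18% in these data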;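 note: cells stimulated with 1 µM isoproterenol plus the PDE inhibitor Ro 20-1724; 0% = isoproterenol with DMSO and no NPY and 100% = 40 nM NPY; Y1 agonists lower the membrane potential dye signal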
CNGC inhibitor: counter-screen for NPY-Y2 potentiators: inhibitors of CNG channel activity. shares compounds with NPY-Y2 PAM-ag. actives 32% (n = 450). HEK293-CNG parental, isoproterenol cAMP, membrane potential fluorescence. inhibition, % at 3.6 µM;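 active = inhibition above the control-well mean plus 3 SD of those wells, cut at about 22% in these data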;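 note: 0% = DMSO with isoproterenol and 100% = DMSO without isoproterenol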
Y2 agonist ctr: NPY-Y2 agonism, counter-screen for Y2 potentiators. shares compounds with NPY-Y2 PAM-ag. HEK293 Y2/CNGC cells, membrane potential fluorescence, agonist mode. activation, % at 3.6 µM. actives 56% (n = 450);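 active = activation above the mean of solvent-only control wells plus 3 SD, cut at about 10% in these data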;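 note: cells stimulated by isoproterenol with no NPY added so direct agonism is tested; 0% = DMSO with isoproterenol alone and 100% = NPY at EC100 plus isoproterenol; agonism lowers probe fluorescence through less cAMP and CNG channel opening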
* = called active by the depositor; / = no result shown.

SMILES	NPY-Y2 PAM-ag	EP2 antag	NPY-Y1 PAM-ag	EP2 modulator	NPY-Y1 antag	NPY Y2 blocker	NPY-Y2 pot conf	NPY-Y1 counter	NPY-Y1 ag 2	CNGC inhibitor	Y2 agonist ctr
C=C(C)Cn1c(SCC)nc2ccccc2c1=O	-2.8	14.7	-2.9	56.5	17.9	3.6	/	/	/	/	/
CC(=O)OCC1O[C@@H](O[C@@H]2C[C@H]3C(C)(C)[C@H](OC(C)=O)CC[C@]3(C)[C@H]3CC[C@]45C[C@]4(CC[C@H]5[C@@H](C)C[C@@H](O)[C@H](O)C(C)(C)O)[C@@]32C)[C@H](O)[C@@H](O)[C@@H]1O (stereo partly drawn)	35.3*	13.5	30.8	-15.0	-9.8	-0.4	31.9	30.8	38.5*	26.0*	34.6*
Cc1cccc(Cl)c1NC(=O)N1CCCN(c2nc3ccc(Cl)cc3s2)CC1	45.5*	12.6	18.1	-22.6	/	/	6.1	-28.7	-7.3	-4.9	8.6
CCN(CC)S(=O)(=O)c1ccc2[nH]cc(C(=O)NCCC3=CCCCC3)c(=O)c2c1	33.9*	8.2	35.5	-14.3	-10.6	-3.8	19.5	13.2	12.9	13.7	23.2*
COc1ccc2nc(NC(=O)CSc3nccc(C)n3)sc2c1	35.0*	8.9	19.7	5.4	-10.4	-6.3	24.6	45.9*	53.3*	39.9*	51.4*
COC(=O)c1c(NC(=O)Cc2cccs2)sc(C(=O)Nc2cc(C)ccc2C)c1C	/	11.1	/	-2.0	/	/	/	/	/	/	/
Cc1cc(C)n(-c2ncc3c(n2)N(CCO)CCOC3=O)n1	73.5*	3.0	27.4	17.9	/	/	-3.0	3.8	1.1	0.1	1.2
CCOc1cccc(/C(O)=C2/C(=O)C(=O)N(Cc3cccnc3)C2c2ccc(C)o2)c1 (stereo not drawn)	/	7.7	/	-10.5	/	/	/	/	/	/	/
N#Cc1cc(S(=O)(=O)c2ccc(Cl)cc2)c(N)[nH]c1=O	54.0*	9.7	-13.6	16.4	5.1	/	-0.5	-2.2	-4.3	3.5	9.7
Cc1cc(C)nc(N2CCCC(C(=O)NCc3ccc4c(c3)OCO4)C2)n1 (stereo not drawn)	72.4*	0.0	-5.5	-22.4	7.6	/	-9.7	-8.9	-10.8	-8.0	-3.2
COc1ccc(NC(=O)c2c(-c3ccccc3Cl)noc2C)c(OC)c1	0.4	7.7	2.8	37.8	0.3	4.6	/	/	/	/	/
CCC(c1nnnn1C1CCCC1)N(Cc1cc2ccc(C)cc2[nH]c1=O)CC1CCCO1 (stereo not drawn)	/	7.3	/	-11.3	/	/	/	/	/	/	/
Cc1cc(N/C(=N/S(=O)(=O)c2ccc(F)cc2)c2ccccc2)n(-c2ccccc2)n1	28.1*	3.8	-8.8	46.9	0.3	/	-3.3	-17.5	-27.3	-22.7	-15.2
COC(=O)c1sccc1NC(=O)CC1C(=O)NCCN1C(=O)Nc1ccc(C(F)(F)F)cc1 (stereo not drawn)	-18.6	8.1	16.6	-55.8	/	/	/	/	/	/	/
Cc1nc2ccccn2c1-c1ccnc(SCc2ccc(Cl)cc2)n1	48.7*	14.1	-51.6	15.5	/	/	-43.5	-81.4	-54.5	-48.5	-35.9
CCc1ccc(C(=O)NN(C(=O)c2ccc(CC)cc2)C(C)(C)C)cc1	34.9*	8.1	36.8	38.4	-6.4	2.5	43.6*	61.0*	57.6*	46.9*	33.6*
Cc1ccc(C(=O)O)cc1NC(=S)NC(=O)Cc1ccccc1	10.9	8.6	-4.8	1.6	-0.4	1.5	/	/	/	/	/
COc1ccc(/C=C2\N=C(c3cccs3)OC2=O)cc1OCc1ccccc1	/	9.7	/	46.6	/	/	/	/	/	/	/
CC(C)COC(=O)NC1c2ccccc2Oc2ccccc21	99.9*	3.5	-38.0	21.1	/	/	-17.2	-32.9	-32.4	-20.7	-8.3
Cc1cc2c(cc3c(=O)n(CCN4CCCC4)nc(C)n32)s1	/	/	/	-26.9	/	/	/	/	/	/	/
O=P(OC1CCCCC1)(OC1CCCCC1)C(Nc1ccccc1)c1cccnc1 (stereo not drawn)	43.7*	11.0	35.5	22.2	/	/	24.8	27.2	17.4*	27.6*	19.6*
CNC(=O)COC(=O)c1c2c(nc3ccccc13)CCC2	-0.9	7.5	10.8	2.5	/	/	/	/	/	/	/
CCOC(=O)C(Nc1ccc2ccccc2c1)C(=O)OCC	10.9	14.2	6.7	-15.8	-2.3	2.0	/	/	/	/	/
O=S(=O)(Nc1nc2ccccc2nc1Nc1cccc(S(=O)(=O)N2CCCCC2)c1)c1ccccc1	37.9*	10.3	33.0	-73.0	-5.1	-2.0	74.2*	67.6*	65.1*	44.3*	58.3*
O=C(O)c1cc2n(n1)C(C(F)(F)F)CC(c1ccccc1)N2 (stereo not drawn)	-18.4	7.0	-15.8	-12.3	1.2	4.6	/	/	/	/	/
SMILES	NPY-Y2 PAM-ag	EP2 antag	NPY-Y1 PAM-ag	EP2 modulator	NPY-Y1 antag	NPY Y2 blocker	NPY-Y2 pot conf	NPY-Y1 counter	NPY-Y1 ag 2	CNGC inhibitor	Y2 agonist ctr
CCOCC(=O)Nc1nnc(C(F)(F)F)s1	/	8.9	/	7.8	/	/	/	/	/	/	/
Cc1cc2n(n1)C(c1ccccc1C(F)(F)F)Nc1ccccc1-2 (stereo not drawn)	/	6.3	/	28.3	/	/	/	/	/	/	/
COc1ccc(C(=O)N2CCC(O)(c3ccc(Cl)cc3)CC2)cc1OC	95.2*	3.7	21.9	-47.6	/	/	-2.1	-9.9	-6.8	3.2	0.3
Cc1ccc(NC(=O)c2cc(S(=O)(=O)Nc3ccc(C)cc3)cs2)cc1	43.2*	18.2	49.8	/	-13.1	-4.5	37.4*	47.3*	35.3*	41.5*	20.8*
O=C(C1CC1)N1CCC(c2nc3c(nnn3Cc3ccccc3)c(=O)[nH]2)CC1	/	7.3	/	13.7	/	/	/	/	/	/	/
N#CC(C(=O)C12CC3CC(CC(C3)C1)C2)c1nc2ccccc2[nH]1 (stereo not drawn)	1.1	28.1	-24.5	-35.0	4.8	-0.5	/	/	/	/	/
CC(C)COC(=O)Nc1nnc(SCc2ccccc2F)s1	10.7	4.5	-6.5	-4.0	1.4	6.1	/	/	/	/	/
CCOCc1c(C(=O)NC2=Nc3ccccc3NC(CC)=C2C(=O)OCC)oc2ccccc12	-2.5	11.3	-4.3	38.8	12.9	/	/	/	/	/	/
O=C(O)c1c(C(=O)N2N=C3/C(=C/c4ccccc4)CCCC3C2c2ccccc2)cccc1[N+](=O)[O-] (stereo not drawn)	-1.9	2.5	-5.5	16.6	9.1	/	/	/	/	/	/
Nc1nc(Nc2ccc(Cl)cc2)nc2ccccc12	51.1*	10.5	36.5	-28.5	-5.9	-1.0	55.5*	65.0*	41.3*	50.4*	42.4*
CN1C=CC=C/C1=C1/SC(=S)N(Cc2ccccc2)C1=O	17.2	7.4	0.2	-27.0	1.5	0.1	/	/	/	/	/
COc1ccc(N2CCN(CC(O)COc3ccccc3[N+](=O)[O-])CC2)cc1 (stereo not drawn)	37.3*	1.4	39.1	13.3	0.3	1.9	31.6	30.9	48.9*	7.4	33.9*

Screens: PubChem BioAssay, several laboratories
